# According to ChEMBL document CHEMBL2057128, “Chemoenzymatic synthesis and biological evaluation of 2- and 3-hydroxypyridine derivatives against Leishmania mexicana” (Bioorg Med Chem, 2012):
# Active and inactive are the calls of the source. The calls are words filed in the database; no cut-off is given here.
# Tested on: Leishmania mexicana
# Assay: Antileishmanial activity against promastigote form of Leishmania mexicana from 10 to 50 ug/mL measured every 2 days for 10 days by neubauer chamber analysis
# Format: functional, organism-based
# Settings: not given
# Procedure, shortened: (§1)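 Promastigotes grown at 28 °C in cell-free medium (Na2HPO4, KCl, glucose, pH about 7.5) supplemented after sterilization with penicillin (100 IU/mL), streptomycin, haemin and 20% v/v heat-inactivated fetal calf serum. Cultures started from exponential-phase inocula, shaken manually twice daily, compounds added with DMSO at 0.1% final. Parasites counted in a Neubauer chamber every two days over 10 days.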
row,SMILES,Activity
1,OCCCCCCCCOc1ccccn1,inactive
2,CC(=O)OCCCCCCCCCOc1ccccn1,inactive
3,CC(=O)OCCCCCCCCCCOc1ccccn1,inactive
4,CC(=O)OCCCCCCCCCCCCOc1ccccn1,inactive
5,OCCCCCCCCCCCOc1cccnc1,inactive
6,CC(=O)OCCCCCCCOc1cccnc1,inactive
7,CCC(=O)OCCCCCCCCCCCOc1cccnc1,inactive
8,CC(=O)OCCCCCCOc1cccnc1,inactive
9,OCCCCCCOc1cccnc1,inactive
10,CC(=O)OCCCCCCCCCCCOc1cccnc1,inactive
11,CC(=O)OCCCCCCOc1ccccn1,inactive
12,OCCCCCCCCCOc1cccnc1,inactive
13,CC(=O)OCCCCCCCCCCCOc1ccccn1,inactive
14,CC(=O)OCCCCCCCCOc1cccnc1,inactive
15,CC(=O)OCCCCCCCCOc1ccccn1,inactive
16,OCCCCCCCCCCCCOc1ccccn1,inactive
17,CCC(=O)OCCCCCCCCCCCOc1ccccn1,inactive
18,OCCCCCCCCCCCOc1ccccn1,inactive
19,OCCCCCCCOc1cccnc1,inactive
20,OCCCCCCCCOc1cccnc1,inactive
21,CC(=O)OCCCCCCCOc1ccccn1,inactive
22,OCCCCCCCCCCOc1cccnc1,inactive
23,OCCCCCCCCCOc1ccccn1,inactive
24,OCCCCCCCOc1ccccn1,inactive
25,OCCCCCCCCCCOc1ccccn1,inactive
26,OCCCCCCOc1ccccn1,inactive

# Tested on: Leishmania mexicana
# Assay: Growth inhibition of promastigote form of Leishmania mexicana at 10 ug/mL measured after 6 days by neubauer chamber analysis
# Format: functional
# Settings: 144 h, read-out: GI
# Procedure, shortened: as §1
row,SMILES,inhibition of growth at 10 µg/mL
1,CC(=O)OCCCCCCCCCCCCOc1cccnc1,25%
2,OCCCCCCCCCCCCOc1cccnc1,25%

# Tested on: Leishmania mexicana
# Assay: Growth inhibition of promastigote form of Leishmania mexicana at 20 ug/mL measured after 1 day by neubauer chamber analysis
# Format: functional
# Settings: 24 h, read-out: GI
row,SMILES,inhibition of growth at 20 µg/mL
1,CC(=O)OCCCCCCCCCCCCOc1cccnc1,50%
2,OCCCCCCCCCCCCOc1cccnc1,50%

# Tested on: Leishmania mexicana
# Assay: Growth inhibition of promastigote form of Leishmania mexicana at 20 ug/mL measured after 10 days by neubauer chamber analysis
# Format: functional
# Settings: 240 h, read-out: GI
# Procedure, shortened: as §1
row,SMILES,inhibition of growth at 20 µg/mL
1,CC(=O)OCCCCCCCCCCCCOc1cccnc1,80%
2,OCCCCCCCCCCCCOc1cccnc1,95%

# Tested on: Leishmania mexicana
# Assay: Antileishmanial activity against promastigote form of Leishmania mexicana measured every 2 days for 10 days by neubauer chamber analysis
# Format: functional, organism-based
# Settings: not given
# Procedure, shortened: as §1
row,IC50,SMILES
1,12 µg/mL,CC(=O)OCCCCCCCCCCCCOc1cccnc1
2,16 µg/mL,OCCCCCCCCCCCCOc1cccnc1
3,20 µg/mL,CC(=O)OCCCCCCCCCCOc1cccnc1

row,SMILES,IC50
1,CN[C@@H]1[C@@H](O)[C@@H](O[C@@H]2[C@@H](O)[C@H](O[C@H]3O[C@H]([C@@H](C)O)[C@@H](O)[C@H](O)[C@H]3N)[C@@H](N)C[C@H]2N)OC[C@]1(C)O [GENETICIN],50 µg/mL
